Data from ChEMBL document CHEMBL1140741, “Discovery of 4-aryl-4H-chromenes as a new series of apoptosis inducers using a cell- and caspase-based high throughput screening assay. 4. Structure-activity relationships of N-alkyl substituted pyrrole fused at the 7,8-positions” (J Med Chem, 2008).
Active and inactive are the calls of the source. The calls are words filed in the database; no cut-off is given here.

How the values were obtained:
SNU-398 [1] = assay: Induction of apoptosis in human SNU398 cells assessed as caspase activation after 24 hrs by HTS assay; assay type: functional, cell-based; details: SNU-398, 24 h
How it was run: (§1)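 Proprietary cell- and caspase-based HTS assay in ATCC-sourced cells; EC50 values given as mean ± SEM of three or more experiments.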

HCT-116 [2] = assay: Induction of apoptosis in human HCT116 cells assessed as caspase activation after 24 hrs by HTS assay; assay type: functional, cell-based; details: HCT-116, 24 h; how it was run: as §1
T47D [3] = assay: Induction of apoptosis in human T47D cells assessed as caspase activation after 24 hrs by HTS assay; assay type: functional, cell-based; how it was run: as §1
T47D [4] = assay: Growth inhibition of human T47D cells after 48 hrs; assay type: functional
How it was run: (§2)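 Cells (ATCC-sourced) exposed to compound for 48 h at 37 °C; CellTiter-Glo reagent added, mixed by agitation, incubated 10–15 min at room temperature, luminescence read. GI50 taken as concentration giving 50% inhibition of cell growth.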

MCF7 = assay: Cell cycle arrest in human MCF7 cells by accumulation at G2/M phase; assay type: functional, cell-based
HCT-116 [5] = assay: Growth inhibition of human HCT116 cells after 48 hrs; assay type: functional; details: HCT-116, 48 h; how it was run: as §2
SNU-398 [6] = assay: Growth inhibition of human SNU398 cells after 48 hrs; assay type: functional; details: SNU-398, 48 h; how it was run: as §2
[7] = Inhibition of tubulin polymerization

Compound | EC50 (SNU-398 [1]) | EC50 (HCT-116 [2]) | EC50 (T47D [3]) | GI50 (T47D [4]) | GI50 (HCT-116 [5]) | GI50 (SNU-398 [6]) | IC50 [7] | Activity (MCF7)
COc1cc(C2C(C#N)=C(N)Oc3c2ccc2c3ccn2CO)cc(Br)c1OC (stereo not given) | 2 nM | 3 nM | 3 nM | 2 nM | 4 nM | 1 nM | – | –
COc1cc2c(c(OC)c1OC)-c1ccc(OC)c(=O)cc1[C@@H](NC(C)=O)CC2 [COLCHICINE] | 4 nM | 15 nM | – | 7 nM | – | – | – | –
COc1cc(C2C(C#N)=C(N)Oc3c2ccc2c3ncn2C)cc(Br)c1OC (stereo not given) | 3 nM | 5 nM | 4 nM | – | – | – | – | –
COc1cccc(C2C(C#N)=C(N)Oc3c2ccc2c3ccn2C)c1 (stereo not given) | 5 nM | 7 nM | 6 nM | – | – | – | – | –
COc1cc(C2C(C#N)=C(N)Oc3c2ccc2[nH]ccc32)cc(Br)c1OC (stereo not given) | 15 nM | 14 nM | 5 nM | 8 nM | 20 nM | 14 nM | – | –
COc1cc(C2C(C#N)=C(N)Oc3c2ccc2cc[nH]c32)cc(Br)c1OC (stereo not given) | 86 nM | 69 nM | 16 nM | – | – | – | – | –
COc1cc(C2C(C#N)=C(N)Oc3c2ccc2c3CCN2C)cc(Br)c1OC (stereo not given) | 1 nM | 4 nM | 2 nM | 7 nM | 4 nM | 1 nM | – | –
CC(=O)O[C@H]1C(=O)[C@@]2(C)[C@H]([C@H](OC(=O)c3ccccc3)[C@]3(O)C[C@H](OC(=O)[C@H](O)[C@@H](NC(=O)c4ccccc4)c4ccccc4)C(C)=C1C3(C)C)[C@]1(OC(C)=O)CO[C@@H]1C[C@@H]2O [PACLITAXEL] | 11 nM | 24 nM | 36 nM | – | – | – | – | –

The remaining compounds from weak to strong by EC50 (SNU-398 [1]), led by results:

EC50 (SNU-398 [1]) | EC50 (HCT-116 [2]) | EC50 (T47D [3]) | GI50 (T47D [4]) | GI50 (HCT-116 [5]) | GI50 (SNU-398 [6]) | IC50 [7] | Compound | Activity (MCF7)
130 nM | 170 nM | 150 nM | – | – | – | – | COc1cc(C2C(C#N)=C(N)Oc3c2ccc2ccn(C)c32)cc(Br)c1OC (stereo not given) | –
38 nM | 44 nM | 43 nM | 7 nM | – | – | – | CC[C@]1(O)C[C@@H]2CN(CCc3c([nH]c4ccccc34)[C@@](C(=O)OC)(c3cc4c(cc3OC)N(C)[C@H]3[C@@](O)(C(=O)OC)[C@H](OC(C)=O)[C@]5(CC)C=CCN6CC[C@]43[C@@H]65)C2)C1 [VINBLASTINE] | –
27 nM | 54 nM | 30 nM | – | – | – | – | COc1cc(C2C(C#N)=C(N)Oc3c2ccc2[nH]c(C)cc32)cc(Br)c1OC (stereo not given) | –
25 nM | 44 nM | 39 nM | – | – | – | – | CCn1ccc2c3c(ccc21)C(c1cc(Br)c(OC)c(OC)c1)C(C#N)=C(N)O3 (stereo not given) | –
12 nM | 15 nM | 17 nM | – | – | – | – | COc1cc(C2C(C#N)=C(N)Oc3c2ccc2c3ccn2C)cc2c1OCO2 (stereo not given) | –
12 nM | 58 nM | 43 nM | – | – | – | – | CC[C@]1(O)C[C@H]2CN(CCc3c([nH]c4ccccc34)[C@@](C(=O)OC)(c3cc4c(cc3OC)N(C=O)[C@H]3[C@@](O)(C(=O)OC)[C@H](OC(C)=O)[C@]5(CC)C=CCN6CC[C@]43[C@@H]65)C2)C1 [VINCRISTINE] | –
3 nM | 6 nM | 4 nM | – | – | – | – | COc1cc(C2C(C#N)=C(N)Oc3c2ccc2c3ccn2C)cc(OC)c1OC (stereo not given) | –
3 nM | 6 nM | 5 nM | – | – | – | – | COc1cc(OC)cc(C2C(C#N)=C(N)Oc3c2ccc2c3ccn2C)c1 (stereo not given) | –
3 nM | 3 nM | 3 nM | – | – | – | – | COc1cncc(C2C(C#N)=C(N)Oc3c2ccc2c3ccn2C)c1 (stereo not given) | –
2 nM | 3 nM | 2 nM | 0.3 nM | 1.4 nM | 0.2 nM | 900 nM | COc1cc(C2C(C#N)=C(N)Oc3c2ccc2c3ccn2C)cc(Br)c1OC (stereo not given) | Active
2 nM | 3 nM | 3 nM | 8 nM | 3 nM | 2 nM | – | Cc1cncc(C2C(C#N)=C(N)Oc3c2ccc2c3ccn2C)c1 (stereo not given) | –
